In ChEMBL document CHEMBL4007469, “Design and synthesis of dalbergin analogues and evaluation of anti-osteoporotic activity” (Bioorg Med Chem Lett, 2017):
Calls of active or inactive are those of the source. No cut-off for these calls is given here.

Tests used:
[1] = Induction of osteoblast differentiation in mouse calvarial cells assessed as increase in ALP activity using PNPP as substrate after 48 hrs; type: functional, cell-based; details: Calvarial cell
[2] = Induction of osteoblast differentiation in mouse calvarial cells assessed as compound concentration required for maximum increase in ALP activity using PNPP as substrate after 48 hrs; type: functional, Calvarial cell
Calvarial cell = experiment: Induction of mineralization in mouse calvarial cells assessed as calcium nodule formation at Emax incubated for 12 days by alizarin red-S staining based spectrophotometric method; type: functional
In short: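 Primary mouse calvarial osteoblasts treated with or without compound for 12 days, fixed in 4% formaldehyde, stained with alizarin red-S, and the stain extracted and quantified by the acetic acid method.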

| SMILES | EC50 [1] | Concentration giving maximal ALP increase [2] | Activity (Calvarial cell) |
| --- | --- | --- | --- |
| COc1cc2oc(=O)cc(-c3ccccc3)c2cc1OC(=O)Cc1cccs1 | 7.4 nM | 10000 pM |  |
| COc1cc2oc(=O)cc(-c3ccccc3)c2cc1OCCCl | 19.4 nM | 1 pM |  |
| COc1cc2oc(=O)cc(-c3ccccc3)c2cc1OC(=O)c1ccc(Br)cc1 | 0.8 nM | 1e+06 pM |  |
| C/C=C(\C)C(=O)Oc1cc2c(-c3ccccc3)cc(=O)oc2cc1OC | 1.1 nM | 1e+06 pM |  |
| CCN1CCN(CCCOc2cc3c(-c4ccccc4)cc(=O)oc3cc2OC)CC1 | 27.9 nM | 10000 pM |  |
| CCN1CCN(CCCCCOc2cc3c(-c4ccccc4)cc(=O)oc3cc2OC)CC1 | 12400 nM |  |  |
| COc1cc2oc(=O)cc(-c3ccccc3)c2cc1OCCCCCBr | 5.7 nM | 10000 pM | Active |
| COc1cc2oc(=O)cc(-c3ccccc3)c2cc1OCCCCCN1CCCCC1 | 10.8 nM | 1 pM | Active |
| COc1cc2oc(=O)cc(-c3ccccc3)c2cc1OCCCN1CCN(C)CC1 | 9.42 nM | 100 pM |  |
| COc1cc2oc(=O)cc(-c3ccccc3)c2cc1OCCCBr | 5.9 nM | 100 pM | Active |

More lines, main results first:

| EC50 [1] | SMILES | Concentration giving maximal ALP increase [2] | Activity (Calvarial cell) |
| --- | --- | --- | --- |
| 13.6 nM | CCN1CCN(CCOc2cc3c(-c4ccccc4)cc(=O)oc3cc2OC)CC1 | 1 pM | Active |
| 14.8 nM | COc1cc2oc(=O)cc(-c3ccccc3)c2cc1OCCN1CCN(C)CC1 | 1 pM | Active |
| 7.6 nM | COc1cc2oc(=O)cc(-c3ccccc3)c2cc1OCCCN1CCCCC1 | 1 pM | Active |
| 11.7 nM | COc1cc2oc(=O)cc(-c3ccccc3)c2cc1OCCN1CCOCC1 | 1 pM | Active |
| 900 nM | COc1cc2oc(=O)cc(-c3ccccc3)c2cc1OCCCCCN1CCOCC1 | 10000 pM | Active |
